Data published in ChEMBL document CHEMBL4819008, “Design, synthesis, and evaluation of "dual-site"-binding diarylpyrimidines targeting both NNIBP and the NNRTI adjacent site of the HIV-1 reverse transcriptase” (Eur J Med Chem, 2021).

Experiments:
[1] = test system: Human immunodeficiency virus 1; experiment: Potency index, ratio of EFV EC50 to test compound EC50 for antiviral activity against HIV-1 harboring reverse transcriptase Y188L mutant infected in human MT4 cells assessed as inhibition of virus induced cytopathic effect measured after 5 days by MTT assay; assay type: functional; conditions: time 5 day
[2] = Selectivity index, ratio of CC50 for human MT4 cells to EC50 for wild type HIV-1 3B infected in human MT4 cells; assay type: toxicity, cell-based; conditions: read-out: Ratio CC50/EC50
[3] = molecular target: Human immunodeficiency virus type 1 reverse transcriptase (Human immunodeficiency virus 1, UniProt Q72547); experiment: (§1) Inhibition of HIV-1 reverse transcriptase assessed as reduction in biotin-dUTP incorporation into cDNA incubated for 1 hr with DIG-dUTP, biotin-dUTP and dTTP followed by transferring onto streptavidin-coated plate and measured after 1 hr by ELISA
How it was run: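 Recombinant WT HIV-1 RT was tested with a Roche colorimetric kit. Enzyme, reconstituted template, DIG-dUTP, biotin-dUTP and dTTP were incubated 1 h at 37 °C in incubation buffer with or without inhibitor. The mix was then held 1 h at 37 °C on a streptavidin-coated plate, then anti-DIG-POD 1 h at 37 °C, then ABTS at 25 °C, and read at OD405.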

[4] = test system: Human immunodeficiency virus 1; experiment: Antiviral activity against HIV-1 harboring reverse transcriptase F227L/V106A mutant infected in human MT4 cells assessed as inhibition of virus induced cytopathic effect measured after 5 days by MTT assay; assay type: functional, organism-based; conditions: Human immunodeficiency virus 1, MT4, 120 h
How it was run: (§2)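 MT-4 cells, exponentially growing, resuspended at 6 × 10^5 cells/mL and infected with the mutant HIV-1 stock at 100–300 CCID50. Compounds were added as 5-fold serial dilutions, in triplicate wells, alongside mock-infected wells. After 5 days, viability was read by MTT reduction at 540 and 690 nm using the median OD of three wells. EC50 is the concentration giving 50% protection from viral cytopathogenicity.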

[5] = test system: Human immunodeficiency virus 1; experiment: Potency index, ratio of AZT EC50 to test compound EC50 for antiviral activity against wild type HIV-1 3B infected in human MT4 cells assessed as inhibition of virus-induced cytopathic effect measured after 5 days by MTT assay; assay type: functional; conditions: time 5 day
[6] = molecular target: Human immunodeficiency virus type 1 reverse transcriptase (Human immunodeficiency virus 1) (UniProt Q72547); experiment: as §1, with “Potency index, ratio of ETV IC50 to test compound IC50 for Inhibition” for “Inhibition”; conditions: time 2.0 hrs
[7] = test system: Human immunodeficiency virus 1; experiment: Antiviral activity against HIV-1 harboring reverse transcriptase RES056 mutant infected in human MT4 cells assessed as inhibition of virus induced cytopathic effect measured after 5 days by MTT assay; assay type: functional, organism-based; conditions: Human immunodeficiency virus 1, MT4, 120 h; how it was run: as §2
[8] = test system: Human immunodeficiency virus 1; experiment: Antiviral activity against HIV-1 harboring reverse transcriptase L100I mutant infected in human MT4 cells assessed as inhibition of virus induced cytopathic effect measured after 5 days by MTT assay; assay type: functional, organism-based; conditions: Human immunodeficiency virus 1, MT4, 120 h; how it was run: as §2
[9] = Selectivity index, ratio of CC50 for human TZM-bl cells to EC50 for wild type HIV1 NL4-3 infected in human TZM-bl cells; assay type: toxicity, cell-based; conditions: read-out: Ratio CC50/EC50
How it was run: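 Selectivity index is CC50/EC50, with both values from the TZM-bl assays: NL4-3 single-round luciferase infection and CytoTox-Glo viability, each over 1 day.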

[10] = test system: Human immunodeficiency virus 1; experiment: Antiviral activity against wild type HIV-1 3B infected in human MT4 cells assessed as inhibition of virus-induced cytopathic effect measured after 5 days by MTT assay; assay type: functional, organism-based; conditions: Human immunodeficiency virus 1, 3B, MT4, 120 h
How it was run: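 MT-4 cells at 6 × 10^5 cells/mL were infected with virus stock at 100–300 CCID50 in the presence of serial 5-fold compound dilutions, in triplicate wells. Viability was read by MTT reduction 5 days after infection, with absorbance at 540 and 690 nm and the median OD of three wells used. EC50 is the concentration giving 50% protection from viral cytopathicity.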

[11] = test system: Human immunodeficiency virus 1; experiment: Antiviral activity against HIV-1 harboring reverse transcriptase E138K mutant infected in human MT4 cells assessed as inhibition of virus induced cytopathic effect measured after 5 days by MTT assay; assay type: functional, organism-based; conditions: Human immunodeficiency virus 1, MT4, 120 h; how it was run: as §2
[12] = test system: Human immunodeficiency virus 1; experiment: Antiviral activity against wild type HIV1 NL4-3 infected in human TZM-bl cells assessed as reduction in viral infection measured after 1 day by luciferase reporter gene assay based luminiscence assay; assay type: functional, organism-based; conditions: Human immunodeficiency virus 1, NL4-3, TZM-bl, 24 h
How it was run: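 TZM-bl cells got a single-round infection with 800 TCID50 of NL4-3 at various compound concentrations, top concentration 100 ng/mL. Luminescence was read 1 day post-infection. EC50 is the concentration giving a 50% decrease in luciferase RLU versus control wells, determined in at least triplicate.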

[13] = test system: Human immunodeficiency virus 1; experiment: Antiviral activity against HIV-1 harboring reverse transcriptase Y188L mutant infected in human MT4 cells assessed as inhibition of virus induced cytopathic effect measured after 5 days by MTT assay; assay type: functional, organism-based; conditions: Human immunodeficiency virus 1, MT4, 120 h; how it was run: as §2
[14] = test system: Human immunodeficiency virus 1; experiment: Potency index, ratio of nevirapine EC50 to test compound EC50 for antiviral activity against wild type HIV-1 3B infected in human MT4 cells assessed as inhibition of virus-induced cytopathic effect measured after 5 days by MTT assay; assay type: functional; conditions: time 5 day
[15] = Antiviral activity against HIV-2 ROD infected in human MT4 cells assessed as protection against virus-induced cytopathic effect measured after 5 days by MTT assay; conditions: Human immunodeficiency virus 2, ISOLATE ROD, MT4, 120 h
[16] = test system: Human immunodeficiency virus 1; experiment: Antiviral activity against HIV-1 harboring reverse transcriptase K103N mutant infected in human MT4 cells assessed as inhibition of virus induced cytopathic effect measured after 5 days by MTT assay; assay type: functional, organism-based; conditions: Human immunodeficiency virus 1, MT4, 120 h; how it was run: as §2
[17] = test system: Human immunodeficiency virus 1; experiment: Antiviral activity against HIV-1 harboring reverse transcriptase Y181C mutant infected in human MT4 cells assessed as inhibition of virus induced cytopathic effect measured after 5 days by MTT assay; assay type: functional, organism-based; conditions: Human immunodeficiency virus 1, MT4, 120 h; how it was run: as §2
[18] = Cytotoxicity against human TZM-bl cells assessed as reduction in cell viability measured after 1 day by CytoTox-Glo assay; assay type: cell-based
How it was run: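 TZM-bl cells were cultured 1 day with various compound concentrations, in parallel with the antiviral assay, top concentration 100 ng/mL. Viable cells were measured by CytoTox-Glo. CC50 is the concentration causing a 50% reduction in cell viability.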

[19] = Cytotoxicity against human MT4 cells assessed as reduction in cell viability measured after 5 days by MTT assay; assay type: cell-based; conditions: time 5 day
How it was run: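 Mock-infected MT-4 cells (6 × 10^5 cells/mL) were run in parallel with the infected wells, under serial 5-fold compound dilutions in triplicate. MTT viability was read after 5 days and the median OD of three wells used. CC50 is the concentration that reduced OD540 of the mock-infected cells by 50%.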

Row | SMILES | Ratio EC50 [1] | selectivity ratio [2] | IC50 [3] [µM] | EC50 [4] [µM] | Ratio EC50 [5] | Ratio IC50 [6] | EC50 [7] [µM] | EC50 [8] [µM] | selectivity ratio [9] | EC50 [10] [µM] | EC50 [11] [µM] | EC50 [12] [µM] | EC50 [13] [µM] | Ratio EC50 [14] | EC50 [15] [µM] | EC50 [16] [µM] | EC50 [17] [µM] | CC50 at 24 h [18] [µM] | CC50 at 120 h [19] [µM]
1 | C#CCNC(=O)/C=C/c1cnc(Nc2ccc(C#N)cc2)nc1Oc1c(C)cc(C#N)cc1C | 2.3 | 26900 | 0.059 | 0.402 | 3.5 | 6 | 1.29 | 0.113 | > 91 | 0.0052 | 0.0106 | 0.00245 | 0.0645 | 16.2 | > 141 | 0.0104 | 0.0618 | > 0.222 | 141
2 | COCCNC(=O)/C=C/c1cnc(Nc2ccc(C#N)cc2)nc1Oc1c(C)cc(C#N)cc1C | 1.6 | > 34300 |  | 0.343 |  |  | 1.49 | 0.166 | > 48 | 0.0078 | 0.0165 | 0.00448 | 0.0906 |  | > 267 | 0.0137 | 0.098 | > 0.213 | > 267
